Assay results: ChEMBL document CHEMBL1130429 (J Med Chem, 1997)

Assays:
[1] = biological target: Dopamine receptor D2 and D3 (Rattus norvegicus, UniProt P19020+P61169); experiment: In vitro binding affinity for D2/D3 receptors in rat striatal homogenates by [125I]NCQ298 displacement.
[2] = biological target: Sigma 2 receptor; experiment: Sigma 2 binding assay was done rat liver membrane, by labeling the binding site with [3H]DTG (DuPont-NEN) in the presence of […]-pentazocine (100 nM)
[3] = biological target: Sigma 2 receptor; experiment: Sigma 2 binding assay was done rat liver membrane, by labeling the binding site with [3H]-DTG (DuPont-NEN) in the presence of […]-pentazocine (100 nM)
Procedure, shortened: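 P2 membranes from male Sprague-Dawley rat liver (35 µg protein) with 3 nM [3H]DTG plus 100 nM unlabelled (+)-pentazocine to mask σ1, 50 mM Tris-HCl pH 8.0, 120 min, 25 °C; GF/B filtration; nonspecific with 5 µM DTG. IC50 in triplicate from 5-10 concentrations, Ki via Cheng-Prusoff (Kd 17.9 nM), mean ± SEM.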

[4] = biological target: T1, Sodium-dependent dopamine transporter (Rattus norvegicus, UniProt P23977); experiment: Binding affinity for dopamine transporter was determined in rat striatal membrane.; type: cell membranes
[5] = biological target: T1, Sodium-dependent dopamine transporter; experiment: Binding affinity for dopamine transporter was determined in rat striatal membrane; type: cell membranes, Striatum
[6] = biological target: T2, Sodium-dependent serotonin transporter (Rattus norvegicus, UniProt P31652); experiment: Binding affinity for serotonin transporter was determined in rat cortical membrane.; type: cell membranes
[7] = biological target: T2, Sodium-dependent serotonin transporter; experiment: Binding affinity for serotonin transporter was determined in rat cortical membrane; type: cell membranes

T2 sequence (P31652 whole entry): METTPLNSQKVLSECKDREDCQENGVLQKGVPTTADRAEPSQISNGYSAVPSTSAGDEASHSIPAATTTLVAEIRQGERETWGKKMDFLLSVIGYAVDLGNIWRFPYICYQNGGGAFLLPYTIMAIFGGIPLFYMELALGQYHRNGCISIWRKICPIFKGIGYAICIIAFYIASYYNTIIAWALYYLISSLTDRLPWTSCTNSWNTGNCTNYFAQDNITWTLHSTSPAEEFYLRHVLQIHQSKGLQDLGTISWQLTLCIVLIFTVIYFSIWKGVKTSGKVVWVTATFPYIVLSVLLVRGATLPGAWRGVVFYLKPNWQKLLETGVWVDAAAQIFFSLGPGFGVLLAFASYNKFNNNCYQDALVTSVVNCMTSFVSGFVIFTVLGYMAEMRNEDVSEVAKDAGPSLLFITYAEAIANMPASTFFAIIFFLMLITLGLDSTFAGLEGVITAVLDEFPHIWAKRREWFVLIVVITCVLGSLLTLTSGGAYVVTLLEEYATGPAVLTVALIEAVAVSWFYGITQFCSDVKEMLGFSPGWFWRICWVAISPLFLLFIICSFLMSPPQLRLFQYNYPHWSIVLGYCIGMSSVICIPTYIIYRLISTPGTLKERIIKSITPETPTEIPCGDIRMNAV
T1 sequence (P23977 whole entry): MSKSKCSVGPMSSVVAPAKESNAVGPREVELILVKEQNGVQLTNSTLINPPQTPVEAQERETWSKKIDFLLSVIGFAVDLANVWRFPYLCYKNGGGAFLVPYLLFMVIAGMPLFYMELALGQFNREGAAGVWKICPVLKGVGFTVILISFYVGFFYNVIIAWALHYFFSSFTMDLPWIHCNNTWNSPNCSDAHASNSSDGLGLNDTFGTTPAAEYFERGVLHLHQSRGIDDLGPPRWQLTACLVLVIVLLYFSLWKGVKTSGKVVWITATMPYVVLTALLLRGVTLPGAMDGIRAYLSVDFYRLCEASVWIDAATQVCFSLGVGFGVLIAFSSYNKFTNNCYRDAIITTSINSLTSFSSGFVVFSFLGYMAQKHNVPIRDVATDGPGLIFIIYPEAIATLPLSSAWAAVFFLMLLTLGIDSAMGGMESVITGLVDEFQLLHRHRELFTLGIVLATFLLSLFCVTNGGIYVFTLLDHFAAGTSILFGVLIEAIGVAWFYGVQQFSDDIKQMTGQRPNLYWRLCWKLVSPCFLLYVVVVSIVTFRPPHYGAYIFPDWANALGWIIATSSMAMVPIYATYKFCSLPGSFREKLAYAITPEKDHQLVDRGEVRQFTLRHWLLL

Row | Structure (SMILES) | Ki [1] | Ki [3] | Ki [4] | other results
1 | O[C@@H]1CCN(Cc2ccc(F)cc2)C[C@H]1N1CCC2(CCc3ccccc32)CC1 | > 1000 nM |  |  | Ki [2]: 67 nM
2 | OC(CN1C2CCC1CC(c1ccccc1)C2)c1ccc(Cl)c(Cl)c1 (stereo unspecified) |  | 18.8 nM | 23.6 nM | 
3 | OC(CN1C2CCC1CC(c1ccccc1)C2)c1ccccc1 (stereo unspecified) |  | 32.7 nM |  | Ki [5]: 41.5 nM
4 | O=C(CCCN1CCC2(CCc3ccccc32)CC1)c1ccc(F)cc1 |  |  |  | Ki [2]: 3.3 nM
5 | O[C@@H](CN1CCC2(CCc3ccccc32)CC1)c1cccc(Br)c1 | > 1000 nM | 12.7 nM |  | 
6 | O=C(CN1C2CCC1CC(c1ccccc1)C2)c1ccc(F)cc1 (stereo unspecified) |  | 73.3 nM | 222 nM | 
7 | O[C@@H]1CCN(Cc2cccc(I)c2)C[C@H]1N1CCC2(CCc3ccccc32)CC1 | > 1000 nM |  |  | Ki [2]: 224 nM
8 | OC(CN1C2CCC1CC(c1ccccc1)C2)c1cccc(Br)c1 (stereo unspecified) | 2658 nM | 9.87 nM | 23.6 nM | Ki [6]: 27 nM
9 | O[C@H]1Cc2ccccc2C[C@@H]1N1C2CCC1CC(c1ccccc1)C2 (stereo partly specified) | 3385 nM |  |  | Ki [5]: 1070 nM; Ki [7]: 1680 nM
10 | OC(CN1C2CCC1CC(c1ccccc1)C2)c1ccccc1Br (stereo unspecified) |  | 7.71 nM | 67.2 nM | 
11 | OC(Cc1ccc(Br)cc1)CN1C2CCC1CC(c1ccccc1)C2 (stereo unspecified) | 1490 nM | 4.95 nM |  | Ki [5]: 306 nM; Ki [7]: 234 nM
12 | CN1CC2(CCN([C@@H]3CCCC[C@H]3O)CC2)c2ccccc21 | > 1000 nM | 357 nM |  | 
13 | O[C@H](Cc1ccc(Br)cc1)CN1CCC2(CCc3ccccc32)CC1 | > 1000 nM |  |  | Ki [2]: 8.8 nM
14 | CN1CC2(CCN(C[C@H](O)c3cccc(Br)c3)CC2)c2ccccc21 | > 1000 nM |  |  | Ki [2]: 99.2 nM
15 | OC(CN1C2CCC1CC(c1ccccc1)C2)c1ccc(Br)cc1 (stereo unspecified) | 5092 nM | 11.3 nM | 73.8 nM | Ki [6]: 30.1 nM
16 | O[C@H]1CCN(Cc2cccc(I)c2)C[C@@H]1N1C2CCC1CC(c1ccccc1)C2 (stereo partly specified) | 1967 nM | 275 nM | 1070 nM | Ki [6]: 4430 nM
17 | O[C@H]1CCN(Cc2ccc(F)cc2)C[C@@H]1N1C2CCC1CC(c1ccccc1)C2 (stereo partly specified) | 8795 nM | 260 nM | 4180 nM | Ki [6]: 9200 nM
18 | CN1CC2(CCN([C@@H]3CN(Cc4ccc(F)cc4)CC[C@H]3O)CC2)c2ccccc21 | > 1000 nM |  |  | 
19 | O=C(CCCN1C2CCC1CC(c1ccccc1)C2)c1ccc(F)cc1 (stereo unspecified) | 16.3 nM | 15.4 nM | 129 nM | Ki [6]: 88.6 nM
20 | OC(CCCN1C2CCC1CC(c1ccccc1)C2)c1ccc(F)cc1 (stereo unspecified) |  |  |  | Ki [5]: 464 nM
21 | CN1CC2(CCN([C@@H]3CN(Cc4cccc(I)c4)CC[C@H]3O)CC2)c2ccccc21 | > 1000 nM |  |  | Ki [2]: 139 nM
22 | OC(CN1C2CCC1CC(c1ccccc1)C2)c1c(Cl)cccc1Cl (stereo unspecified) |  | 15.9 nM | 42 nM | 
23 | O[C@@H]1CCCC[C@H]1N1CCC2(CCc3ccccc32)CC1 | > 1000 nM |  |  | Ki [2]: 30 nM
24 | CN1CC2(CCN(C[C@H](O)Cc3ccc(Br)cc3)CC2)c2ccccc21 | > 1000 nM |  |  | Ki [2]: 22.9 nM
25 | O[C@@H]1Cc2ccccc2C[C@H]1N1CCC2(CCc3ccccc32)CC1 | > 1000 nM |  |  | 
26 | O[C@H]1CCCC[C@@H]1N1C2CCC1CC(c1ccccc1)C2 (stereo partly specified) | > 38000 nM | 118 nM |  | Ki [5]: 2810 nM; Ki [7]: 3420 nM
27 | CN1CC2(CCN([C@@H]3Cc4ccccc4C[C@H]3O)CC2)c2ccccc21 | > 1000 nM |  |  | 
28 | CN1CC2(CCN(CCCC(=O)c3ccc(F)cc3)CC2)c2ccccc21 | 56.5 nM | 60.8 nM |  | 
